7 molecules from ChEMBL document CHEMBL1781932 (J Med Chem, 2011) can be followed below.

What all share (assay type): functional
Experiment [1] has as its system Escherichia coli. Put plainly: Antimicrobial activity against tetracycline-susceptible Escherichia coli isolate 107 by CLSI dilution method. The gist of the method:
(§1)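 Broth microdilution per CLSI in fresh cation-adjusted Mueller Hinton broth, kept at 4 °C before testing, with defibrinated horse blood added as appropriate. Strains were from ATCC. MIC in µg/mL. Runs were accepted when comparator antibiotics against ATCC quality-control strains fell within recommended ranges.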

The subject of experiment [2] is Staphylococcus aureus. Description: Antimicrobial activity against methicillin-, tetracycline-resistant Staphylococcus aureus isolate 161 harboring tetM gene by CLSI dilution method.
The subject of experiment [3] is Streptococcus pneumoniae. Put plainly: Antimicrobial activity against tetracycline-susceptible Streptococcus pneumoniae isolate 106 by CLSI dilution method. In outline:
as §1

The subject of experiment [4] is Enterococcus faecalis. Put plainly: Antimicrobial activity against tetracycline-susceptible Enterococcus faecalis isolate 103 by CLSI dilution method. In outline:
as §1

The test system of experiment [5] is Klebsiella pneumoniae. Put plainly: Antimicrobial activity against tetracycline-resistant Klebsiella pneumoniae isolate 153 harboring tetA gene by CLSI dilution method.
Experiment [6] concerns Streptococcus pneumoniae. Description: Antimicrobial activity against tetracycline-resistant Streptococcus pneumoniae isolate 160 harboring tetM gene by CLSI dilution method.
Experiment [7] deals with Klebsiella pneumoniae. Put plainly: Antimicrobial activity against tetracycline-susceptible Klebsiella pneumoniae isolate 109 by CLSI dilution method. The gist of the method:
as §1

Another experiment concerns Enterobacter cloacae. Put plainly: Antimicrobial activity against tetracycline-susceptible Enterobacter cloacae isolate 108 by CLSI dilution method. In outline:
as §1

Experiment [8] relates to Staphylococcus aureus. Description: Antimicrobial activity against tetracycline-resistant Staphylococcus aureus isolate 158 harboring tetK gene by CLSI dilution method.
For experiment [9], the system named is Enterococcus faecalis. Put plainly: Antimicrobial activity against tetracycline-resistant Enterococcus faecalis isolate 159 harboring […] gene by CLSI dilution method.
The subject of a further experiment is Acinetobacter baumannii. Put plainly: Antimicrobial activity against tetracycline-susceptible Acinetobacter baumannii isolate 110 by CLSI dilution method. The gist of the method:
as §1

The test system of experiment [10] is Staphylococcus aureus. Put plainly: Antimicrobial activity against tetracycline-susceptible Staphylococcus aureus isolate 101 by CLSI dilution method.
The subject of a further experiment is Pseudomonas aeruginosa. Put plainly: Antimicrobial activity against tetracycline-susceptible Pseudomonas aeruginosa isolate 111 by CLSI dilution method. The gist of the method:
as §1

The test system of experiment [11] is Escherichia coli. Put plainly: Antimicrobial activity against tetracycline-resistant Escherichia coli isolate 155 harboring tetA gene by CLSI dilution method.

Converted amounts (≈) assume the structure as drawn.

The term MIC denotes the least concentration at which growth counts as inhibited. Read a low MIC as greater potency. In the case of `CN(C)[C@@H]1C(O)=C(C(N)=O)C(=O)[C@@]2(O)C(O)=C3C(=O)c4c(cc5ccc(CN6CCCCC6)cc5c4O)C[C@H]3C[C@@H]12`, the MIC with Escherichia coli [1] worked out at 2 µg/mL (≈ 3.56 µM); against Staphylococcus aureus [2], 2 µg/mL (≈ 3.56 µM); against Streptococcus pneumoniae [3] it was 0.125 µg/mL (≈ 0.223 µM); in the experiment with Enterococcus faecalis [4], 0.5 µg/mL (≈ 0.89 µM); against Klebsiella pneumoniae [5], 8 µg/mL (≈ 14.2 µM); against Streptococcus pneumoniae [6], 0.25 µg/mL (≈ 0.445 µM). Further, the MIC came to 8 µg/mL (≈ 14.2 µM) in the experiment on Klebsiella pneumoniae [7]; 8 µg/mL (≈ 14.2 µM) in the experiment with Enterobacter cloacae; 0.5 µg/mL (≈ 0.89 µM) against Staphylococcus aureus [8]; 2 µg/mL (≈ 3.56 µM) in the experiment with Enterococcus faecalis [9]; 1 µg/mL (≈ 1.78 µM) against Acinetobacter baumannii; 0.5 µg/mL (≈ 0.89 µM) in the experiment on Staphylococcus aureus [10]. In the experiment on Pseudomonas aeruginosa, this molecule had a minimal inhibitory concentration (MIC) above 32 µg/mL.

As for `CN(C)[C@@H]1C(O)=C(C(N)=O)C(=O)[C@@]2(O)C(O)=C3C(=O)c4c(c(F)c5ccc(CN6CCCC6)cc5c4O)C[C@H]3C[C@@H]12`, the minimum inhibitory concentration (MIC) against Escherichia coli [1] was 1 µg/mL (≈ 1.77 µM); with Staphylococcus aureus [2] it was 1 µg/mL (≈ 1.77 µM); against Streptococcus pneumoniae [3], 0.0313 µg/mL (≈ 0.0553 µM); in the experiment on Enterococcus faecalis [4] it was 0.125 µg/mL (≈ 0.221 µM); with Klebsiella pneumoniae [5], 4 µg/mL (≈ 7.07 µM); against Streptococcus pneumoniae [6] it was 0.0313 µg/mL (≈ 0.0553 µM). For the same molecule, the MIC in the experiment on Klebsiella pneumoniae [7] is 2 µg/mL (≈ 3.54 µM); against Enterobacter cloacae, 4 µg/mL (≈ 7.07 µM); against Escherichia coli [11], 4 µg/mL (≈ 7.07 µM); against Staphylococcus aureus [8], 0.125 µg/mL (≈ 0.221 µM); in the experiment with Enterococcus faecalis [9] it was 1 µg/mL (≈ 1.77 µM); against Acinetobacter baumannii, 0.25 µg/mL (≈ 0.442 µM). For the same molecule, the minimal inhibitory concentration (MIC) in the experiment with Staphylococcus aureus [10] is 0.25 µg/mL (≈ 0.442 µM); with Pseudomonas aeruginosa it was 32 µg/mL (≈ 56.6 µM).

For `CCCNCc1ccc2c(OC)c3c(c(O)c2c1)C(=O)C1=C(O)[C@]2(O)C(=O)C(C(N)=O)=C(O)[C@@H](N(C)C)[C@@H]2C[C@@H]1C3`, the MIC was found to be 1 µg/mL (≈ 1.77 µM) against Escherichia coli [1]; 2 µg/mL (≈ 3.54 µM) against Staphylococcus aureus [2]; 0.0156 µg/mL (≈ 0.0276 µM) against Streptococcus pneumoniae [3]; 0.125 µg/mL (≈ 0.221 µM) with Enterococcus faecalis [4]; 0.125 µg/mL (≈ 0.221 µM) in the experiment on Streptococcus pneumoniae [6]; 1 µg/mL (≈ 1.77 µM) against Klebsiella pneumoniae [7]. Besides, the MIC was determined as 1 µg/mL (≈ 1.77 µM) against Enterobacter cloacae; 8 µg/mL (≈ 14.1 µM) with Escherichia coli [11]; 0.0625 µg/mL (≈ 0.11 µM) with Staphylococcus aureus [8]; 2 µg/mL (≈ 3.54 µM) in the experiment with Enterococcus faecalis [9]; 1 µg/mL (≈ 1.77 µM) in the experiment on Acinetobacter baumannii; 0.25 µg/mL (≈ 0.442 µM) with Staphylococcus aureus [10]. Moreover, in the experiment with Pseudomonas aeruginosa, the MIC worked out at 16 µg/mL (≈ 28.3 µM).

In the case of `COc1c2c(c(O)c3cc(CN4CCCC4)ccc13)C(=O)C1=C(O)[C@]3(O)C(=O)C(C(N)=O)=C(O)[C@@H](N(C)C)[C@@H]3C[C@@H]1C2`, the minimum inhibitory concentration (MIC) in the experiment with Escherichia coli [1] is 1 µg/mL (≈ 1.73 µM); against Staphylococcus aureus [2], 2 µg/mL (≈ 3.46 µM); in the experiment with Streptococcus pneumoniae [3] it was 0.0156 µg/mL (≈ 0.027 µM); against Enterococcus faecalis [4] it was 0.25 µg/mL (≈ 0.433 µM); in the experiment with Klebsiella pneumoniae [5], 8 µg/mL (≈ 13.8 µM); with Streptococcus pneumoniae [6], 0.25 µg/mL (≈ 0.433 µM). For the same molecule, the MIC came to 4 µg/mL (≈ 6.92 µM) against Klebsiella pneumoniae [7]; 4 µg/mL (≈ 6.92 µM) with Enterobacter cloacae; 8 µg/mL (≈ 13.8 µM) in the experiment with Escherichia coli [11]; 0.125 µg/mL (≈ 0.216 µM) against Staphylococcus aureus [8]; 4 µg/mL (≈ 6.92 µM) against Enterococcus faecalis [9]; 1 µg/mL (≈ 1.73 µM) in the experiment on Acinetobacter baumannii. Further, the minimal inhibitory concentration (MIC) in the experiment on Staphylococcus aureus [10] was determined as 0.25 µg/mL (≈ 0.433 µM); against Pseudomonas aeruginosa it was 16 µg/mL (≈ 27.7 µM).

With `CNCc1ccc2c(N(C)C)c3c(c(O)c2c1)C(=O)C1=C(O)[C@]2(O)C(=O)C(C(N)=O)=C(O)[C@@H](N(C)C)[C@@H]2C[C@@H]1C3`, the minimum inhibitory concentration (MIC) against Escherichia coli [1] worked out at 2 µg/mL (≈ 3.63 µM); with Staphylococcus aureus [2] it was 2 µg/mL (≈ 3.63 µM); in the experiment with Streptococcus pneumoniae [3] it was 0.125 µg/mL (≈ 0.227 µM); in the experiment with Enterococcus faecalis [4], 0.5 µg/mL (≈ 0.908 µM); in the experiment with Klebsiella pneumoniae [5] it was 32 µg/mL (≈ 58.1 µM); against Streptococcus pneumoniae [6] it was 0.5 µg/mL (≈ 0.908 µM). Besides, the minimum inhibitory concentration (MIC) against Klebsiella pneumoniae [7] came out at 4 µg/mL (≈ 7.26 µM); against Enterobacter cloacae, 8 µg/mL (≈ 14.5 µM); in the experiment with Escherichia coli [11], 32 µg/mL (≈ 58.1 µM); against Staphylococcus aureus [8] it was 0.5 µg/mL (≈ 0.908 µM); with Enterococcus faecalis [9] it was 4 µg/mL (≈ 7.26 µM); with Acinetobacter baumannii, 2 µg/mL (≈ 3.63 µM). For the same molecule, the MIC against Staphylococcus aureus [10] was 0.25 µg/mL (≈ 0.454 µM); against Pseudomonas aeruginosa, above 32 µg/mL.

Consider `CN(C)Cc1ccc2c(N(C)C)c3c(c(O)c2c1)C(=O)C1=C(O)[C@]2(O)C(=O)C(C(N)=O)=C(O)[C@@H](N(C)C)[C@@H]2C[C@@H]1C3`, for which the minimal inhibitory concentration (MIC) with Escherichia coli [1] is 2 µg/mL (≈ 3.54 µM); in the experiment on Staphylococcus aureus [2], 2 µg/mL (≈ 3.54 µM); with Streptococcus pneumoniae [3], below 0.0156 µg/mL; in the experiment on Enterococcus faecalis [4], 0.25 µg/mL (≈ 0.443 µM); against Streptococcus pneumoniae [6], 0.25 µg/mL (≈ 0.443 µM); in the experiment on Klebsiella pneumoniae [7], 8 µg/mL (≈ 14.2 µM). Further, the minimum inhibitory concentration (MIC) was 32 µg/mL (≈ 56.7 µM) against Enterobacter cloacae; 0.25 µg/mL (≈ 0.443 µM) in the experiment with Staphylococcus aureus [8]; 2 µg/mL (≈ 3.54 µM) against Enterococcus faecalis [9]; 16 µg/mL (≈ 28.3 µM) in the experiment on Acinetobacter baumannii; 0.25 µg/mL (≈ 0.443 µM) in the experiment on Staphylococcus aureus [10]; above 32 µg/mL against Pseudomonas aeruginosa.

For `CN(C)c1cccc2c(O)c3c(cc12)C[C@H]1C[C@H]2[C@H](N(C)C)C(O)=C(C(N)=O)C(=O)[C@@]2(O)C(O)=C1C3=O`, the minimal inhibitory concentration (MIC) was 2 µg/mL (≈ 3.94 µM) against Staphylococcus aureus [2]; 4 µg/mL (≈ 7.88 µM) in the experiment on Streptococcus pneumoniae [3]; 1 µg/mL (≈ 1.97 µM) against Enterococcus faecalis [4]; above 32 µg/mL with Klebsiella pneumoniae [5]; 8 µg/mL (≈ 15.8 µM) against Streptococcus pneumoniae [6]; above 32 µg/mL in the experiment with Klebsiella pneumoniae [7]. The MIC against Enterobacter cloacae is above 32 µg/mL; in the experiment with Escherichia coli [11], above 32 µg/mL; with Staphylococcus aureus [8] it was 1 µg/mL (≈ 1.97 µM); in the experiment on Enterococcus faecalis [9] it was 2 µg/mL (≈ 3.94 µM); against Acinetobacter baumannii, 16 µg/mL (≈ 31.5 µM); in the experiment on Staphylococcus aureus [10], 1 µg/mL (≈ 1.97 µM). The molecule also showed a minimal inhibitory concentration (MIC) with Pseudomonas aeruginosa above 32 µg/mL.
